According to PMC3390238 (Science Translational Medicine, 2012):
Like-named read-outs stand apart in the source and are kept apart here. Positions of bridges follow the written chain, without caps; N, C: chain ends. Non-standard residues stand in square brackets, D forms with d. Residues, ends and D or L forms follow the SMILES beside them. hArg = N=C(N)NCCCC[C@H](N)C(=O)O; Mpa = O=C(O)CCS

Tests used:
[1] = tested on: platelet adhesion/aggregation to collagen; experiment: Platelet adhesion/aggregation to collagen; assay type: cell-based, human
αIIbβ3 [2] = target: T1, αIIbβ3 (Homo sapiens, UniProt P05106+P08514); experiment: Platelet adhesion to immobilized fibrinogen screening assay; assay type: cell-based; conditions: for inhibition of platelet adhesion to fibrinogen: mean ± SD, five experiments
rat platelets = experiment: ADP-induced rat platelet aggregation; assay type: cell-based
αIIbβ3 headpiece [3] = target: T2, αIIbβ3 headpiece (Homo sapiens, UniProt P05106+P08514); experiment: Gel filtration of soluble αIIbβ3 headpiece; conditions: for reduction in αIIbβ3 headpiece elution volume: Superdex 200
Target sequence in this assay (P08514 32-652 limits assumed): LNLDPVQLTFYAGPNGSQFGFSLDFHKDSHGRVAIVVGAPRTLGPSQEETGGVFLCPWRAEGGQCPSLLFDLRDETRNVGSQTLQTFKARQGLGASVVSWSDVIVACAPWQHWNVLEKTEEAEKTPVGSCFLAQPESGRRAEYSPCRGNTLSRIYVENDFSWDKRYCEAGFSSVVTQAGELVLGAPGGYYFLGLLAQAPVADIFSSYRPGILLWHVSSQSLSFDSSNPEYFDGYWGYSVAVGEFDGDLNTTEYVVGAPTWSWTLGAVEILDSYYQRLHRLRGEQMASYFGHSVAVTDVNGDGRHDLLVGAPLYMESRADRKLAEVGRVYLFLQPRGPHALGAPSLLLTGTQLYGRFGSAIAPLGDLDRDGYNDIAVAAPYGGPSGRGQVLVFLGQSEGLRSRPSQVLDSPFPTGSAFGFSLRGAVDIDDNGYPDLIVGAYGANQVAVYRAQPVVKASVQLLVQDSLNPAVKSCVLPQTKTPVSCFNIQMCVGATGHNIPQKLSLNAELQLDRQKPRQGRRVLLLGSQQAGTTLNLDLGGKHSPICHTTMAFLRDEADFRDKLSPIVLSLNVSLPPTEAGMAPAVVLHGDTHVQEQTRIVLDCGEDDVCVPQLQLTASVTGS
Target sequence in this assay (P05106 27-498 limits assumed): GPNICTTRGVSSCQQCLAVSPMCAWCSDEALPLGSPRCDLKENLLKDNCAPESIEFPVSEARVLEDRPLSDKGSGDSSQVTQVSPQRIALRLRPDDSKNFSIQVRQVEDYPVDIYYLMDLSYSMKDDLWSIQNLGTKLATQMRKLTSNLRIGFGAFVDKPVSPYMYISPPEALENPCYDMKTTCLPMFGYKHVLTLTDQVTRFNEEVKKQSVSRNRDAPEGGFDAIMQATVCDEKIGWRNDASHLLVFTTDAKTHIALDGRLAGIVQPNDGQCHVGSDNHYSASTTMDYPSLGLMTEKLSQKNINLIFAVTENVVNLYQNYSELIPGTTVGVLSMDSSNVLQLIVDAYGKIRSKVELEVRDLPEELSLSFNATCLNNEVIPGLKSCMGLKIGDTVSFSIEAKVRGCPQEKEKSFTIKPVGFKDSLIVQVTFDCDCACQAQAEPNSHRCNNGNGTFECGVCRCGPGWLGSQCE

αIIbβ3 [4] = target: T1, αIIbβ3; experiment: Platelet aggregation induced by thrombin receptor–activating peptide; assay type: cell-based; conditions: 20 mM vs 1 mM Mg2+
purified αIIbβ3 = purified αIIbβ3 (Homo sapiens, UniProt P05106+P08514); experiment: Negative stain EM of αIIbβ3 nanodiscs
αIIbβ3 [5] = target: T1, αIIbβ3; experiment: Platelet adhesion to fibrinogen at different Mg2+ concentrations; assay type: cell-based; conditions: for IC50: IC50, platelet adhesion to fibrinogen, 1 mM Ca2+, mean ± SD, three experiments
αVβ3 = αVβ3 (Homo sapiens, UniProt P05106+P06756); experiment: αVβ3-mediated HEK293 cell adhesion to vitronectin; assay type: cell-based
platelet αIIbβ3 = platelet αIIbβ3 (Homo sapiens, UniProt P05106+P08514); experiment: Priming assay: induction of fluorescent fibrinogen binding to platelets; assay type: cell-based; conditions: for incremental fibrinogen binding: one experiment
Sequence of platelet αIIbβ3 (P08514 32-887 limits assumed): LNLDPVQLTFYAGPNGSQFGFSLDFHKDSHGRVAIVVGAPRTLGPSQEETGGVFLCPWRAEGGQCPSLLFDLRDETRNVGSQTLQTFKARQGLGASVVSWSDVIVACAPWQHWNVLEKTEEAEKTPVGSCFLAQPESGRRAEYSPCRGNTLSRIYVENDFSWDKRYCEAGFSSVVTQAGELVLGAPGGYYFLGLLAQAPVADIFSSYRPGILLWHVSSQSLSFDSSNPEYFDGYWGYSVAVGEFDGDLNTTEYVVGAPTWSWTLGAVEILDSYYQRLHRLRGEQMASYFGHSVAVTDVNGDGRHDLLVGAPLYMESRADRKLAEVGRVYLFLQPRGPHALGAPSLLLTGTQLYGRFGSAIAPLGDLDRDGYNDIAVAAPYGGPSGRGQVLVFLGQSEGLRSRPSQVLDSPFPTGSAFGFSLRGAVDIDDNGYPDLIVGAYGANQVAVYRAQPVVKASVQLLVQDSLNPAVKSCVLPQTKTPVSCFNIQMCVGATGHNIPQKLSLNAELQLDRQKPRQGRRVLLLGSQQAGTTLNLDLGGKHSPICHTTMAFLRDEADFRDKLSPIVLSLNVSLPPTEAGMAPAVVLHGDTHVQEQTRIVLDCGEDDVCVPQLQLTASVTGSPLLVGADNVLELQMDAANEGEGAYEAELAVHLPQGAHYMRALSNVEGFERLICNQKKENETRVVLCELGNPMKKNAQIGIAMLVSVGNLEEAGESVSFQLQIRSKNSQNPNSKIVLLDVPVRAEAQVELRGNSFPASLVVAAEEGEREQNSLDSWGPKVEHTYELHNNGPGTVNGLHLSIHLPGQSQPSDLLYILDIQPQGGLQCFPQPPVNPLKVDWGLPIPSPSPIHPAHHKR
Sequence of platelet αIIbβ3 (P08514 891-1039 partner limits assumed): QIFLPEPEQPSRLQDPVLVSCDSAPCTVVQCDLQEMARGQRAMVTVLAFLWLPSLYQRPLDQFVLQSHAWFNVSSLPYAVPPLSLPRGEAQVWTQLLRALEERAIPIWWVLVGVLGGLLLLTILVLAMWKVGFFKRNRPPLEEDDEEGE
Sequence of platelet αIIbβ3 (P05106 27-788): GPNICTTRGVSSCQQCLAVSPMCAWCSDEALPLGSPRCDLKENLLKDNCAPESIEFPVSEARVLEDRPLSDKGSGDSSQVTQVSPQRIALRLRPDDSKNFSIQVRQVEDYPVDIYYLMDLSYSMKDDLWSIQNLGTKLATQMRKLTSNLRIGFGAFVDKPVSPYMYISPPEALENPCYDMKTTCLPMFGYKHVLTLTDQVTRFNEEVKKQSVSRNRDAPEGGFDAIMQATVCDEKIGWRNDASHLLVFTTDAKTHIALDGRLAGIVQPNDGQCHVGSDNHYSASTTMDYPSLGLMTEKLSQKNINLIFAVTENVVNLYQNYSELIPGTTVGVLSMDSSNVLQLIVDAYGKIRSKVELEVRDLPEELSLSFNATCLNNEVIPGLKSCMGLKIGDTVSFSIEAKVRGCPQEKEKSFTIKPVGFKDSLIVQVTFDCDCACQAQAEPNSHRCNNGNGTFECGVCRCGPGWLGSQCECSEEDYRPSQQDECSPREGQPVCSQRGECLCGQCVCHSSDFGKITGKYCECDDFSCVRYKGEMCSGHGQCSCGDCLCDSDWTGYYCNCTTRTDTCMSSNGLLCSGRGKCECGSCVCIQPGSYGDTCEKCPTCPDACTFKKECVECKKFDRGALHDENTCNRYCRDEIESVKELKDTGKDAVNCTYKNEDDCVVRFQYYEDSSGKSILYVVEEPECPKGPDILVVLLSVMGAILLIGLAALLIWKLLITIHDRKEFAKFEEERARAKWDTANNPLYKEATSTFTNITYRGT

recombinant human αIIbβ3 = assay type: cell-based; conditions: going from 1 to 50 mM Mg2+
Procedure, shortened: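 CHO-K cells stably expressing human αIIbβ3 were preincubated ±test compound for 30 min at each Mg²⁺ level (1 to 50 mM) plus 1 mM Ca²⁺. They were then exposed to PAC-1 (5 µg/ml) with activating mAb PT25-2 (5 µg/ml) for 30 min at 25°C, stained with PE anti-mouse IgM on ice for 30 min, and analysed by flow cytometry. Read-out was % MFI with vs without drug (n=3); IC50 was compared across Mg²⁺ levels.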

αIIbβ3 [6] = target: T1, αIIbβ3; experiment: ADP-induced platelet aggregation of platelet-rich plasma; assay type: cell-based
[7] = target: αIIbβ3 ligand-induced binding sites (Homo sapiens, UniProt P05106+P08514); experiment: Induction of ligand-induced binding site; assay type: cell-based; conditions: for PMI-1 binding to platelets, % of amount bound in the presence of eptifibatide: αIIb LIBS mAb PMI-1, untreated 46 ± 5%; for PMI-1 binding to platelets, % of amount bound in the presence of eptifibatide / LIBS1 binding to platelets, % of amount bound in the presence of eptifibatide: eptifibatide = 100%; for AP5 binding to platelets, % of amount bound in the presence of eptifibatide: β3 LIBS mAb AP5, eptifibatide 10 μM = 100%, untreated 7 ± 3%; for LIBS1 binding to platelets, % of amount bound in the presence of eptifibatide: β3 LIBS mAb LIBS1, after 30 min, untreated 22 ± 3%
Sequence of αIIbβ3 ligand-induced binding sites (P08514 32-887 limits assumed): as the sequence (P08514 32-887 limits assumed) above
Sequence of αIIbβ3 ligand-induced binding sites (P08514 891-1039 partner limits assumed): as the sequence (P08514 891-1039 partner limits assumed) above
Sequence of αIIbβ3 ligand-induced binding sites (P05106 27-788): as the sequence (P05106 27-788) above
Procedure, shortened: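 Flow-based binding of LIBS mAbs to platelets: AP5 (β3 PSI domain), LIBS1 (β3 distal leg) and PMI-1 (αIIb). Net normalized fluorescence was expressed relative to platelets treated with eptifibatide, set as 100%. For AP5 the reference was eptifibatide 10 µM, 30 min at 22°C. Replicates: n=5 for AP5, n=4 for PMI-1.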

αIIbβ3 headpiece [8] = target: T2, αIIbβ3 headpiece; experiment: Dynamic light scattering of soluble αIIbβ3 headpiece
Target sequence in this assay (P08514 32-652 limits assumed): as the sequence (P08514 32-652 limits assumed) above
Target sequence in this assay (P05106 27-498 limits assumed): as the sequence (P05106 27-498 limits assumed) above

αIIbβ3 [9] = target: T1, αIIbβ3; experiment: αIIbβ3-mediated HEK293 cell adhesion to fibrinogen; assay type: cell-based; conditions: 100 μM; n = 4
mouse platelets = experiment: ADP-induced mouse platelet aggregation; assay type: cell-based
αIIbβ3 [10] = conditions: 25.6 mg/kg; cited from earlier work
normal human platelets = experiment: Recruitment of αIIbβ3-dependent patient IgG to drug-pretreated platelets; assay type: cell-based; conditions: for recruitment of patient IgG to platelets: all 5 tirofiban samples and 13 of 15 eptifibatide samples
Procedure, shortened: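 Normal platelets were pretreated with test compound, then exposed to sera from patients with tirofiban- (5) or eptifibatide-induced (15) thrombocytopenia. Platelet-bound patient IgG was read as median MFI. Signals were compared with untreated control platelets and with eptifibatide-treated platelets.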

αIIbβ3 headpiece [11] = target: T2, αIIbβ3 headpiece; experiment: X-ray crystallography of RUC-2–αIIbβ3 headpiece complex; conditions: determined by x-ray crystallography, PDB code 3T3M
[12] = pKa by titration in water; assay type: physicochemical
hαIIb/mβ3 = hαIIb/mβ3 (UniProt O54890+P08514); experiment: Aggregation of platelets from a mouse expressing human αIIb and mouse β3; assay type: cell-based
[13] = 100 μM, first reactive eptifibatide-patient serum
[14] = read-out: inhibition of platelet adhesion to fibrinogen

10E5: anti-αIIbβ3 (αIIbβ3-specific) mAb
inhibition of platelet adhesion/aggregation to collagen ([1]; mAb, concentration not given): ~ 30%

CCc1nn2c(=O)cc(N3CCNCC3)nc2s1 [RUC-1, reference compound]
inhibition of platelet adhesion to fibrinogen (αIIbβ3 [2]; 10 μM): 22 ± 8%
inhibition of platelet adhesion to fibrinogen (αIIbβ3 [2]; 30 μM): 38 ± 10%
inhibition of platelet adhesion to fibrinogen (αIIbβ3 [2]; 100 μM): 70 ± 15%
inhibition of rat platelet aggregation induced by ADP (rat platelets; 100 μM): did not inhibit
increase in Stokes radius, gel filtration (αIIbβ3 headpiece [3]; 500 μM (near-saturating)): little or no increases
reduction in αIIbβ3 headpiece elution volume (αIIbβ3 headpiece [3]; 500 μM (near-saturating)): 0.03 mL
inhibitory effect on SFLLRN-induced platelet aggregation (αIIbβ3 [4]; 100 μM): much less evident
shift of NIL value distribution of αIIbβ3 nanodiscs (purified αIIbβ3; up to 100 μM, P = 0.23): neither RUC-1 at concentrations up to 100 μM nor RUC-2 at concentrations up to 10 μM produced a significant shift
increase in IC50 at higher Mg2+ concentrations, platelet adhesion to fibrinogen (αIIbβ3 [5]; compared with RUC-2): Neither RUC-1 nor tirofiban showed a comparable increase in IC50
inhibition of adhesion of HEK293 cells expressing αVβ3 to vitronectin (αVβ3; 100 μM, n = 4): 5 ± 7%
incremental fibrinogen binding (platelet αIIbβ3; 100 μM): 2%
increase of IC50 for PAC-1 binding (recombinant human αIIbβ3): ~ 6%
inhibition of human platelet aggregation (αIIbβ3 [6]; 100 μM): nearly completely inhibited
IC50 (αIIbβ3 [6]; read-out: IC50, ADP-induced platelet aggregation, citrated PRP, ADP 5 μM, initial slope): 9700 ± 1000 nM
PMI-1 binding to platelets, % of amount bound in the presence of eptifibatide [7]: 73 ± 9%
AP5 binding to platelets, % of amount bound in the presence of eptifibatide [7]: 10 ± 4%
LIBS1 binding to platelets, % of amount bound in the presence of eptifibatide [7]: 18 ± 2%
increase in Stokes radius, DLS (αIIbβ3 headpiece [8]; 500 μM (near-saturating)): 0.08 nm
inhibition of adhesion of HEK293 cells expressing αIIbβ3 to fibrinogen (αIIbβ3 [9]): 55 ± 5%
inhibition of mouse platelet aggregation induced by ADP (mouse platelets; 100 μM): did not inhibit
antithrombotic effects in murine models in large and small blood vessels (αIIbβ3 [10]): has antithrombotic effects
recruitment of patient IgG to platelets (normal human platelets; 100 μM): Neither RUC-1 nor RUC-2 induced recruitment of patient IgG
MFI increase as % of value with eptifibatide-treated platelets (normal human platelets; [13]): 13%
median MFI relative to control platelets (normal human platelets; [13]): 6.8 times
recognition of pretreated platelets by patient serum (normal human platelets; 100 μM, second reactive eptifibatide-patient serum): but not RUC-1

NCC(=O)Nc1cccc(-c2nn3c(=O)cc(N4CCNCC4)nc3s2)c1 [RUC-2, 2-amino-N-(3-(5-oxo-7-(piperazin-1-yl)-5H-[1,3,4]thiadiazolo[3,2-a]pyrimidin-2-yl)phenyl)acetamide]
αIIbβ3-dependent platelet adhesion to fibrinogen in a screening assay (αIIbβ3 [2]): RUC-2 inhibited αIIbβ3-dependent platelet adhesion to fibrinogen in a screening assay and αIIbβ3-dependent platelet aggregation. It was found to bind to the target via x-ray crystallography (PDB code 3T3M).
inhibition at 10 µM (αIIbβ3 [2]; [14]): 66 ± 10%
inhibition at 30 µM (αIIbβ3 [2]; [14]): 80 ± 13%
inhibition at 100 µM (αIIbβ3 [2]; [14]): 83 ± 7%
inhibition of rat platelet aggregation induced by ADP (rat platelets; 1 μM): did not inhibit
increase in Stokes radius, gel filtration (αIIbβ3 headpiece [3]; 100 μM (near-saturating)): little or no increases
reduction in αIIbβ3 headpiece elution volume (αIIbβ3 headpiece [3]; 100 μM (near-saturating)): 0.07 mL
inhibitory effect on SFLLRN-induced platelet aggregation (αIIbβ3 [4]; 1 μM): clearly attenuated
mechanism of inhibition (αIIbβ3 headpiece [11]): Orthosteric inhibition at the RGD binding domain as determined by x-ray crystallography
IC50 (αIIbβ3 [5]; 1 mM Mg2+): 290 ± 100 nM
IC50 (αIIbβ3 [5]; 20 mM Mg2+): 910 ± 210 nM
IC50 (αIIbβ3 [5]; 50 mM Mg2+): 1300 ± 350 nM
decrease in affinity, platelet adhesion to fibrinogen (αIIbβ3 [5]; going from 1 to 50 mM Mg2+): ~ 80%
increase in IC50, platelet adhesion to fibrinogen (αIIbβ3 [5]; going from 1 to 50 mM Mg2+): ~ 4.5 fold
pKa ([12]; pKa 1 (primary amine)): 6.41
pKa ([12]; pKa 2 (piperazine nitrogen)): 8.08
effect on αVβ3-mediated cell adhesion to vitronectin (αVβ3): RUC-2 had minimal effect on αVβ3-mediated cell adhesion to vitronectin.
incremental fibrinogen binding (platelet αIIbβ3; 1 μM): did not produce any incremental binding
fibrinogen binding to platelets (priming) (platelet αIIbβ3; 5 μM): did not increase the fibrinogen binding
reduction in affinity (PAC-1 binding) (recombinant human αIIbβ3): ~75%
increase of IC50 for PAC-1 binding (recombinant human αIIbβ3; 1 mM Ca2+, activating mAb PT25-2): ~ 3.9 fold
IC50 (αIIbβ3 [6]): 220 nM
αIIbβ3-dependent platelet aggregation (αIIbβ3 [6]): RUC-2 inhibited αIIbβ3-dependent platelet adhesion to fibrinogen in a screening assay and αIIbβ3-dependent platelet aggregation. It was found to bind to the target via x-ray crystallography (PDB code 3T3M).
inhibition of human platelet aggregation (αIIbβ3 [6]; 1 μM): nearly completely inhibited
inhibition of platelet adhesion/aggregation to collagen ([1]; 1 to 100 μM): ~ 30%
further inhibition of adhesion/aggregation to collagen ([1]; RUC-2 combined with anti-αIIbβ3 antibody 10E5): did not further inhibit
platelet adhesion to collagen, microscopic analysis ([1]; decreased recruitment of additional platelets to adherent platelets): did not decrease platelet adhesion to collagen
PMI-1 binding to platelets, % of amount bound in the presence of eptifibatide [7]: 82 ± 13%
AP5 binding to platelets, % of amount bound in the presence of eptifibatide [7]: 18 ± 5%
LIBS1 binding to platelets, % of amount bound in the presence of eptifibatide [7]: 21 ± 3%
inhibition of aggregation of hαIIb/mβ3 mouse platelets (hαIIb/mβ3): essentially completely inhibited
increase in Stokes radius, DLS (αIIbβ3 headpiece [8]; 100 μM (near-saturating)): 0.16 nm
inhibition of mouse platelet aggregation induced by ADP (mouse platelets; 1 μM): did not inhibit
recruitment of patient IgG to platelets (normal human platelets; 3.9 μM): Neither RUC-1 nor RUC-2 induced recruitment of patient IgG
MFI increase as % of value with eptifibatide-treated platelets (normal human platelets; 3.9 μM, first reactive eptifibatide-patient serum): 8%

N=C(N)NCCCC[C@@H]1NC(=O)CCSSC[C@@H](C(N)=O)NC(=O)[C@@H]2CCCN2C(=O)[C@H](Cc2c[nH]c3ccccc23)NC(=O)[C@H](CC(=O)O)NC(=O)CNC1=O [eptifibatide] ([Mpa][hArg]GDWPC-NH2; disulfide 1-7 (inferred))
shift of NIL value distribution of αIIbβ3 nanodiscs (purified αIIbβ3; dose-dependent, P < 0.001): shifted the distribution in a dose-dependent manner
incremental fibrinogen binding (platelet αIIbβ3; 1 μM): 34%

CCCCS(=O)(=O)N[C@@H](Cc1ccc(OCCCCC2CCNCC2)cc1)C(=O)O [tirofiban]
inhibition at 10 µM (αIIbβ3 [2]; [14]): 87 ± 9%
increase in Stokes radius, gel filtration (αIIbβ3 headpiece [3]; 56 μM (near-saturating)): 0.4 nm
reduction in αIIbβ3 headpiece elution volume (αIIbβ3 headpiece [3]; 56 μM (near-saturating)): 0.38 mL
incremental fibrinogen binding (platelet αIIbβ3; 0.5 μM): 17%
change of IC50 for PAC-1 binding (recombinant human αIIbβ3): completely unchanged
increase in Stokes radius, DLS (αIIbβ3 headpiece [8]; 56 μM (near-saturating)): 0.45 nm
recruitment of patient IgG (normal human platelets; the two eptifibatide-treated patient samples reactive with RUC compounds): able to recruit patient IgG

RGDS
incremental fibrinogen binding (platelet αIIbβ3; 100 μM): 36%
